From ChEMBL document CHEMBL1124320, “2,2-Difluoro-5-hexyne-1,4-diamine: a potent enzyme-activated inhibitor of ornithine decarboxylase” (J Med Chem, 1989)

What was measured:
Ornithine decarboxylase = target: T1, Ornithine decarboxylase (Rattus norvegicus, UniProt P09057); assay: In vitro inhibition against ornithine decarboxylase
T1 sequence (P09057 whole entry): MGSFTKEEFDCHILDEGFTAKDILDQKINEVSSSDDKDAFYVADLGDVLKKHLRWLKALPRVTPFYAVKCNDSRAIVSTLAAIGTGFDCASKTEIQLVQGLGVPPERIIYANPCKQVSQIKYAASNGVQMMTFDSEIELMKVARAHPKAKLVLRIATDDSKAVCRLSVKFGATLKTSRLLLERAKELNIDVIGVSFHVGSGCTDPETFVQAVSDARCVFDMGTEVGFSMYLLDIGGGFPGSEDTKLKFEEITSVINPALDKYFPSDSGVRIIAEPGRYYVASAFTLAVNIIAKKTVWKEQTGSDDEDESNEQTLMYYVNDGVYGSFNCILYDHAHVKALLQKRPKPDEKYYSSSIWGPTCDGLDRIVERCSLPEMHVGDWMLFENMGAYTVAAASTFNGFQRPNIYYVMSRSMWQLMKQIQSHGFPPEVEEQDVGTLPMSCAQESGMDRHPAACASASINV
Procedure, shortened: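 Time-dependent inactivation of partially purified rat liver ODC (thioacetamide-induced, acid treatment at pH 4.6). Enzyme incubated at 37 °C in 30 mM phosphate pH 7.1, 5 mM DTT and 0.1 mM pyridoxal phosphate with varied inhibitor concentrations. Aliquots were assayed at intervals. Half-inactivation times were plotted against 1/[I] (Kitz–Wilson, least-squares fit) to give apparent K_I and τ1/2.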

[1] = target: ornithine decarboxylase (Rattus norvegicus) (UniProt P09057); assay: Time of half-inactivation of ornithine decarboxylase extrapolated to infinite inhibitor concentration was determined; settings: in vitro
[2] = In vitro inhibition against rat aorta semicarbazide-sensitive amine oxidase; type: tissue-based
[3] = target: T2, S-adenosylmethionine decarboxylase proenzyme (Homo sapiens) (UniProt P17707)
T2 sequence (whole entry): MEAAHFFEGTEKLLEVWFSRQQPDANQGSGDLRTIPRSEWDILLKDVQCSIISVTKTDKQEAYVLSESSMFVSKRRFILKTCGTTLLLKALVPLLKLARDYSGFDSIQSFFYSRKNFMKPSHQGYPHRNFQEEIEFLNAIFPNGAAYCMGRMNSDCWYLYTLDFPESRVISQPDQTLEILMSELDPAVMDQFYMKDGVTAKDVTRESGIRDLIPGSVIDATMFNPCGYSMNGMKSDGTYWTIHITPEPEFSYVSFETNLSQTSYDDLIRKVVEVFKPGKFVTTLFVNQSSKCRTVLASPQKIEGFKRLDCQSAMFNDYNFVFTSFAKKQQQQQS

Row | Ka [3] | Compound | Ki (Ornithine decarboxylase) | half-inactivation time [1] | Ki [2]
1 |  | C#C[C@@H](N)CC[C@H](C)N | 3 µM | 1.7 min | 
2 |  | C#CC(N)CC(F)(F)CN (stereo unspecified) |  |  | 0.1 µM
3 | 16 µM | NCCCCN |  |  | 
4 |  | NCCCC(N)(CF)C(=O)O (stereo unspecified) | 2.7 µM | 2.6 min | 
